According to ChEMBL document CHEMBL4808228, “Synthesis of novel 1,2,4-trioxanes and antimalarial evaluation against multidrug-resistant Plasmodium yoelii nigeriensis” (2021):

What was measured:
Format in all cases: functional
Plasmodium yoelii [1] = assay: Antimalarial activity against multidrug-resistant Plasmodium yoelii infected in Swiss mouse assessed as inhibition of parasitemia at 48 mg/kg, po for 4 days measured on day 4 relative to control; settings: 96 h, time 4 day
Procedure, shortened: (§1)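 Swiss mice (25 ± 1 g), five per dose, were infected with 1 X 10⁶ parasitized RBC on day 0. Dosing was oral on days 0–3, twice daily, in groundnut oil (0.1 ml per dose). Day-4 thin-smear parasitaemia gave % suppression = [(C−T)/C] × 100 versus the control group. 100% meant no parasites in 50 oil immersion fields.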

Plasmodium yoelii [2] = assay: Antimalarial activity against multidrug-resistant Plasmodium yoelii infected in Swiss mouse assessed as inhibition of parasitemia at 48 mg/kg, im for 4 days measured on day 4 relative to control; settings: 96 h, time 4 day
Procedure, shortened: (§2)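 In this im regimen, mice (Swiss, 25 ± 1 g; n = 5 per dose) received 1 X 10⁶ parasitized RBC on day 0 and were treated on days 0–3 in two divided daily doses. Parasitaemia on day 4 was read from thin blood smears, and suppression = [(C−T)/C] × 100 relative to the control group. Full suppression meant none seen in 50 oil immersion fields.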

Plasmodium yoelii [3] = assay: Antimalarial activity against multidrug-resistant Plasmodium yoelii infected in Swiss mouse assessed as animal survival at 48 mg/kg, po for 4 days and measured for 28 days; settings: 672 h, time 28 day
Procedure, shortened: (§3)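 Swiss mice (25 ± 1 g) were inoculated with 1 X 10⁶ parasitized RBC on day 0. Groups of five were dosed orally on days 0–3 in two divided daily doses, in groundnut oil, 0.1 ml per dose. Thin blood smears were read on days 4–28, and mice without patent infection by day 28 counted as cured. β-Arteether was the positive control.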

Plasmodium yoelii [4] = assay: Antimalarial activity against multidrug-resistant Plasmodium yoelii infected in Swiss mouse assessed as animal survival at 48 mg/kg, im for 4 days and measured for 28 days; settings: 672 h, time 28 day
Procedure, shortened: (§4)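 Intramuscular dosing of groups of five Swiss mice (25 ± 1 g) infected on day 0 with 1 X 10⁶ parasitized RBC, on days 0–3 in two divided daily doses. Parasitaemia came from thin blood smears over days 4–28. Animals without patent infection till day 28 were recorded as cured. The strain is resistant to chloroquine, mefloquine and halofantrine.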

Plasmodium yoelii [5] = assay: Antimalarial activity against multidrug-resistant Plasmodium yoelii infected in Swiss mouse assessed as inhibition of parasitemia at 24 mg/kg, po for 4 days measured on day 4 relative to control; settings: 96 h, time 4 day; procedure, shortened: as §1
Plasmodium yoelii [6] = assay: Antimalarial activity against multidrug-resistant Plasmodium yoelii infected in Swiss mouse assessed as inhibition of parasitemia at 24 mg/kg, im for 4 days measured on day 4 relative to control; settings: 96 h, time 4 day; procedure, shortened: as §2
Plasmodium yoelii [7] = assay: Antimalarial activity against multidrug-resistant Plasmodium yoelii infected in Swiss mouse assessed as animal survival at 24 mg/kg, po for 4 days and measured for 28 days; settings: 672 h, time 28 day; procedure, shortened: as §3
Plasmodium yoelii [8] = assay: Antimalarial activity against multidrug-resistant Plasmodium yoelii infected in Swiss mouse assessed as animal survival at 24 mg/kg, im for 4 days and measured for 28 days; settings: 672 h, time 28 day; procedure, shortened: as §4
Plasmodium yoelii [9] = assay: Antimalarial activity against multidrug-resistant Plasmodium yoelii infected in Swiss mouse assessed as inhibition of parasitemia at 48 mg/kg, im for 4 days measured on day 4 relative to po dosed artemisinin; settings: time 4 day
Plasmodium yoelii [10] = assay: Antimalarial activity against multidrug-resistant Plasmodium yoelii infected in Swiss mouse assessed as inhibition of parasitemia at 48 mg/kg, po for 4 days measured on day 4 relative to po dosed artemisinin; settings: time 4 day
Plasmodium yoelii [11] = assay: Antimalarial activity against multidrug-resistant Plasmodium yoelii infected in Swiss mouse assessed as inhibition of parasitemia at 96 mg/kg, po for 4 days measured on day 4 relative to control; settings: 96 h, time 4 day; procedure, shortened: as §1
Plasmodium yoelii [12] = assay: Antimalarial activity against multidrug-resistant Plasmodium yoelii infected in Swiss mouse assessed as inhibition of parasitemia at 96 mg/kg, im for 4 days measured on day 4 relative to control; settings: 96 h, time 4 day; procedure, shortened: as §2
Plasmodium yoelii [13] = assay: Antimalarial activity against multidrug-resistant Plasmodium yoelii infected in Swiss mouse assessed as animal survival at 96 mg/kg, po for 4 days and measured for 28 days; settings: 672 h, time 28 day; procedure, shortened: as §3
Plasmodium yoelii [14] = assay: Antimalarial activity against multidrug-resistant Plasmodium yoelii infected in Swiss mouse assessed as animal survival at 96 mg/kg, im for 4 days and measured for 28 days; settings: 672 h, time 28 day; procedure, shortened: as §4

| SMILES | inhibition in vivo at 48 mg/kg (Plasmodium yoelii [1]) [%] | inhibition in vivo at 48 mg/kg (Plasmodium yoelii [2]) [%] | survival at 48 mg/kg (Plasmodium yoelii [3]) [%] | survival at 48 mg/kg (Plasmodium yoelii [4]) [%] | inhibition in vivo at 96 mg/kg (Plasmodium yoelii [11]) [%] | inhibition in vivo at 96 mg/kg (Plasmodium yoelii [12]) [%] | survival at 96 mg/kg (Plasmodium yoelii [13]) [%] | survival at 96 mg/kg (Plasmodium yoelii [14]) [%] | other results |
| --- | --- | --- | --- | --- | --- | --- | --- | --- | --- |
| C=C(c1ccc(Oc2ccc3ccc(OCCOC(=O)CCC(=O)O)cc3c2)cc1)C1COC2(OO1)C1CC3CC(C1)CC2C3 (centres undefined) | 77.4 | 58.8 | 0 | 0 |  |  |  |  |  |
| C=C(c1ccc(Oc2ccc3ccc(OCCOC(=O)CCC(=O)O)cc3c2)cc1)C1COC2(CCCCC2)OO1 (centres undefined) | 100 | 100 |  | 60 |  |  |  |  |  |
| C=C(c1ccc(Oc2ccc3ccc(OCCOC(=O)CCC(=O)O)cc3c2)cc1)C1COC2(CCCC2)OO1 (centres undefined) | 100 | 100 | 100 | 100 |  |  |  |  | inhibition in vivo at 24 mg/kg (Plasmodium yoelii [5]): 100%; inhibition in vivo at 24 mg/kg (Plasmodium yoelii [6]): 100%; survival at 24 mg/kg (Plasmodium yoelii [7]): 0%; survival at 24 mg/kg (Plasmodium yoelii [8]): 80%; fold change (FC) (Plasmodium yoelii [9]): 2; fold change (FC) (Plasmodium yoelii [10]): 2 |
| C=C(c1ccc(Oc2ccc3ccc(OCCO)cc3c2)cc1)C1COC2(OO1)C1CC3CC(C1)CC2C3 (centres undefined) | 83.2 | 51.4 | 0 | 0 |  |  |  |  |  |
| C=C(c1ccc(Oc2ccc(OCCOC(=O)CCC(=O)O)cc2)cc1)C1COC2(CCCCC2)OO1 (centres undefined) |  |  |  |  | 10 | 28.4 | 0 | 0 |  |
| C=C(c1ccc(Oc2cccc3c(OCCO)cccc23)cc1)C1COC2(CCCC2)OO1 (centres undefined) | 44.1 | 46.2 | 0 | 0 |  |  |  |  |  |
| C=C(c1ccc(Oc2cccc3c(OCCOC(=O)CCC(=O)O)cccc23)cc1)C1COC2(CCCC2)OO1 (centres undefined) | 39.4 | 28.3 | 0 | 0 |  |  |  |  |  |
| C=C(c1ccc(Oc2ccc3ccc(OCCO)cc3c2)cc1)C1COC2(CCCCC2)OO1 (centres undefined) | 83.5 | 71.6 | 0 | 0 |  |  |  |  |  |
| C=C(c1ccc(Oc2cccc3c(OCCOC(=O)CCC(=O)O)cccc23)cc1)C1COC2(OO1)C1CC3CC(C1)CC2C3 (centres undefined) | 27.5 | 42.2 | 0 | 0 |  |  |  |  |  |
| C=C(c1ccc(Oc2ccc(OCCO)cc2)cc1)C1COC2(CCCCC2)OO1 (centres undefined) |  |  |  |  | 45.4 | 72.4 | 0 | 0 |  |
| C=C(c1ccc(Oc2ccc(OCCO)cc2)cc1)C1COC2(OO1)C1CC3CC(C1)CC2C3 (centres undefined) | 85.5 |  | 0 |  | 100 | 100 | 100 | 0 |  |
| C=C(c1ccc(Oc2cccc3c(OCCO)cccc23)cc1)C1COC2(OO1)C1CC3CC(C1)CC2C3 (centres undefined) | 100 | 46.2 | 40 | 0 |  |  |  |  |  |
| C=C(c1ccc(Oc2ccc(OCCOC(=O)CCC(=O)O)cc2)cc1)C1COC2(OO1)C1CC3CC(C1)CC2C3 (centres undefined) |  |  |  |  | 35.6 | 100 | 0 | 40 |  |
| C=C(c1ccc(Oc2ccc(OCCO)cc2)cc1)C1COC2(CCCC2)OO1 (centres undefined) |  |  |  |  | 38.4 | 85.2 | 0 | 0 |  |
| C=C(c1ccc(Oc2cccc3c(OCCO)cccc23)cc1)C1COC2(CCCCC2)OO1 (centres undefined) | 38.2 | 46.2 | 0 | 0 |  |  |  |  |  |
| C=C(c1ccc(Oc2cccc3c(OCCOC(=O)CCC(=O)O)cccc23)cc1)C1COC2(CCCCC2)OO1 (centres undefined) | 49.8 | 26.6 | 0 | 0 |  |  |  |  |  |
| C=C(c1ccc(Oc2ccc3ccc(OCCO)cc3c2)cc1)C1COC2(CCCC2)OO1 (centres undefined) | 100 | 100 | 80 | 80 |  |  |  |  |  |
| C=C(c1ccc(Oc2ccc(OCCOC(=O)CCC(=O)O)cc2)cc1)C1COC2(CCCC2)OO1 (centres undefined) |  |  |  |  | 44.3 | 77.8 | 0 | 0 |  |
| C[C@@H]1CC[C@H]2[C@@H](C)C(=O)O[C@@H]3O[C@@]4(C)CC[C@@H]1[C@]32OO4 [ARTEMISININ] |  | 100 |  | 100 | 100 |  |  |  | inhibition in vivo at 24 mg/kg (Plasmodium yoelii [6]): 100%; survival at 24 mg/kg (Plasmodium yoelii [8]): 80% |
